Test results taken from ChEMBL document CHEMBL1158487, “Small molecule chloropyramine hydrochloride (C4) targets the binding site of focal adhesion kinase and vascular endothelial growth factor receptor 3 and suppresses breast cancer growth in vivo” (J Med Chem, 2009).
Active and inactive are the calls of the source. The rule behind the calls is not given here.

Tests used:
[1] = tested on: MCF7; test: Cytotoxicity against human MCF7 cells assessed as cell viability at 1 uM after 48 hrs by MTS assay; assay type: functional, cell-based
Method in brief: (§1)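 Viability measured by MTS after 48 h exposure. Cells were seeded at 5.0 × 10^3 per well and attached overnight before compound-containing medium was added. BT474 is a […] subclone grown in RPMI-1640 with 10% FBS and 250 µg/ml insulin. MCF7 stable clones carried either empty pcDNA3 or VEGFR-3. Mean ± SEM, ≥3 experiments, two-tailed t test.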

[2] = target: Vascular endothelial growth factor receptor 3 (Homo sapiens) (UniProt P35916); test: Inhibition of VEGFR3 phosphorylation in human BT474 cells assessed as partial dephosphorylation at Tyr1063/1068 activation loop at 1 to 10 uM by Western blotting; assay type: cell-based; settings: BT-474, TDE = time-dependent effect
[3] = tested on: MCF7; test: Decrease in colocalization of FAK-VEGFR3 complex in human MCF7 cells expressing VEGFR3 at 10 uM after 24 hrs by confocal microscopy; assay type: functional; design: scale not given: the % may be the effect or the level left
Method in brief: (§2)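 Cells were treated for 24 h with DMSO or 10 µM compound, then dual-immunostained for FAK (Alexa Fluor 488) together with VEGFR-3 or paxillin (Alexa Fluor 546). Confocal microscopy with scatter-plot analysis gave the percentage of colocalized molecules.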

[4] = target: Vascular endothelial growth factor receptor 3 (Homo sapiens) (UniProt P35916); test: Inhibition of VEGFR3 phosphorylation in human MCF7 cells expressing VEGFR3 assessed as partial dephosphorylation at Tyr1063/1068 activation loop at 1 to 10 uM by Western blotting; assay type: cell-based; settings: TDE = time-dependent effect
[5] = target: Focal adhesion kinase 1 (Homo sapiens) (UniProt Q05397); test: Inhibition of FAK phosphorylation in human BT474 cells assessed as partial dephosphorylation at 1 uM after 24 hrs by Western blotting; assay type: cell-based; settings: BT-474
[6] = tested on: MCF7; test: Antitumor activity against human MCF7 cells expressing VEGFR3 xenografted in nude-foxn1nu mouse assessed as reduction in tumor growth at 60 mg/kg, ip qd administered day after injection of cells after 21 days relative to control; assay type: functional; design: scale not given: the % may be the effect or the level left; settings: route intraperitoneal
Method in brief: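 Female 5–6-week hsd:athymic nude-foxn1nu mice (5 per group) were given 2–5 × 10^6 MCF7-VEGFR-3 cells per 200 µl subcutaneously in the right flank. From the next day they received 60 mg/kg ip once daily or PBS vehicle for 21 days. Tumours were measured thrice weekly (volume = length × width² × 0.5), then excised and weighed at sacrifice.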

[7] = target: Vascular endothelial growth factor receptor 3 (Homo sapiens) (UniProt P35916); test: Inhibition of VEGFR3 phosphorylation in human MCF7 cells expressing VEGFR3 assessed as complete dephosphorylation at Tyr1063/1068 activation loop at 1 to 10 uM by Western blotting; assay type: cell-based; settings: TDE = time-dependent effect
[8] = tested on: BT-474; test: Induction of apoptosis in human BT474 cells assessed as PARP degradation after 48 hrs; assay type: functional, cell-based
[9] = tested on: BT-474; test: Decrease in colocalization of FAK-paxillin complex in human BT474 cells at 10 uM after 24 hrs by confocal microscopy; assay type: functional; design: scale not given: the % may be the effect or the level left; method in brief: as §2
[10] = tested on: BT-474; test: Induction of apoptosis in human BT474 cells at 10 uM by TUNEL assay; assay type: functional
[11] = tested on: SAOS-2; test: Cytotoxicity against human Saos2 cells after 72 hrs by MTS assay; assay type: functional, cell-based; settings: SAOS-2, 72 h
Method in brief: (§3)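 MTS viability assay, read as mitochondrial dehydrogenase activity of metabolically active cells. Cells were seeded at 5.0 × 10^3 per well and attached overnight. Fresh medium with or without compound was added, followed by 72 h exposure at increasing concentrations. Error shown as ±SEM.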

[12] = tested on: MCF7; test: Induction of apoptosis in human MCF7 cells at 10 uM after 48 hrs by TUNEL assay; assay type: functional
[13] = target: Vascular endothelial growth factor receptor 3 (Homo sapiens) (UniProt P35916); test: Inhibition of VEGFR3 phosphorylation in human BT474 cells assessed as complete dephosphorylation at Tyr1063/1068 activation loop at 10 uM by Western blotting; assay type: cell-based; settings: BT-474
Method in brief: (§4)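 BT474 cells were exposed for 24 h to increasing doses (1 and 10 µM). Western blots of lysates were probed with a phospho-specific VEGFR-3 antibody for Tyr1063/1068 in the kinase activation loop.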

[14] = tested on: BT-474; test: Cytotoxicity against human BT474 cells assessed as cell viability at 0.1 to 10 uM by MTS assay; assay type: functional, cell-based
Method in brief: (§5)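 MTS cell survival assay. Cells were plated at 5.0 × 10^3 per well and allowed to attach overnight, then given fresh medium with or without compound for the designated time. Absorbance was read per the kit protocol. Mean ± SEM of three or more independent experiments.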

[15] = target: Focal adhesion kinase 1 (Homo sapiens) (UniProt Q05397); test: Inhibition of FAK phosphorylation in human BT474 cells assessed as decrease in total phosphorylation at 10 uM after 24 hrs by immunoprecipitation technique; assay type: cell-based; settings: BT-474
Method in brief: (§6)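 MCF7-VEGFR-3 and BT474 cells were treated for 24 h at 10 µM or 1 µM. FAK was immunoprecipitated and blotted with anti-phosphotyrosine antibody 4G10 to assess total FAK tyrosine phosphorylation.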

[16] = tested on: A-375; test: Cytotoxicity against human A375 cells after 72 hrs by MTS assay; assay type: functional, cell-based; settings: A-375, 72 h; method in brief: as §3
[17] = tested on: BT-474; test: Cytotoxicity against human BT474 cells assessed as cell viability at 100 uM by MTS assay; assay type: functional, cell-based; method in brief: as §5
[18] = target: Vascular endothelial growth factor receptor 3 (Homo sapiens) (UniProt P35916); test: Inhibition of VEGFR3 phosphorylation in human MCF7 cells expressing VEGFR3 assessed as partial dephosphorylation at Tyr1063/1068 activation loop after 24 hrs by Western blotting; assay type: cell-based
[19] = Cytotoxicity against human MCF10A cells assessed as cell viability at 0.1 to 10 uM by MTS assay; assay type: cell-based; settings: mcf-10a; method in brief: as §5
[20] = tested on: MIA PaCa-2; test: Cytotoxicity against human MIAPaCa2 cells after 72 hrs by MTS assay; assay type: functional, cell-based; settings: MIA PaCa-2, 72 h; method in brief: as §3
[21] = tested on: MCF7; test: Induction of apoptosis in human MCF7 cells expressing VEGFR3 at 10 uM after 48 hrs by TUNEL assay; assay type: functional
[22] = tested on: BT-474; test: Induction of apoptosis in human BT474 cells assessed as procaspase 8 activation after 48 hrs; assay type: functional, cell-based
[23] = target: Vascular endothelial growth factor receptor 3 (Homo sapiens) (UniProt P35916); test: Inhibition of VEGFR3 phosphorylation in human BT474 cells assessed as complete dephosphorylation at Tyr1063/1068 activation loop at 1 to 10 uM by Western blotting; assay type: cell-based; settings: BT-474, TDE = time-dependent effect; method in brief: as §4
[24] = tested on: BT-474; test: Antiproliferative activity against human BT474 cells after 48 hrs by BrdU incorporation assay; assay type: functional, cell-based
Method in brief: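 Cells plated at 2.5 × 10^3 per well and allowed to attach overnight. Fresh growth medium with or without compound was added along with BrdU labelling reagent, and cells were incubated for the set time. BrdU incorporation was then read with a kit per the manufacturer. Data are mean ± SEM of three or more independent experiments, compared by two-tailed Student's t test.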

[25] = tested on: MCF7; test: Induction of apoptosis in human MCF7 cells assessed as procaspase 8 activation after 48 hrs; assay type: functional, cell-based
[26] = tested on: BT-474; test: Cytotoxicity against human BT474 cells after 72 hrs by MTS assay; assay type: functional, cell-based; settings: BT-474, 72 h; method in brief: as §3
[27] = target: Focal adhesion kinase 1 (Homo sapiens) (UniProt Q05397); test: Inhibition of FAK phosphorylation in human MCF7 cells expressing VEGFR3 cells assessed as decrease in total phosphorylation at 10 uM after 24 hrs by immunoprecipitation technique; assay type: cell-based; method in brief: as §6
[28] = tested on: MCF7; test: Cytotoxicity against human MCF7 cells expressing VEGFR3 assessed as cell viability at 10 uM after 48 hrs by MTS assay; assay type: functional; method in brief: as §1

Sequence of Focal adhesion kinase 1 (Homo sapiens) (Q05397 2-1052 limits assumed): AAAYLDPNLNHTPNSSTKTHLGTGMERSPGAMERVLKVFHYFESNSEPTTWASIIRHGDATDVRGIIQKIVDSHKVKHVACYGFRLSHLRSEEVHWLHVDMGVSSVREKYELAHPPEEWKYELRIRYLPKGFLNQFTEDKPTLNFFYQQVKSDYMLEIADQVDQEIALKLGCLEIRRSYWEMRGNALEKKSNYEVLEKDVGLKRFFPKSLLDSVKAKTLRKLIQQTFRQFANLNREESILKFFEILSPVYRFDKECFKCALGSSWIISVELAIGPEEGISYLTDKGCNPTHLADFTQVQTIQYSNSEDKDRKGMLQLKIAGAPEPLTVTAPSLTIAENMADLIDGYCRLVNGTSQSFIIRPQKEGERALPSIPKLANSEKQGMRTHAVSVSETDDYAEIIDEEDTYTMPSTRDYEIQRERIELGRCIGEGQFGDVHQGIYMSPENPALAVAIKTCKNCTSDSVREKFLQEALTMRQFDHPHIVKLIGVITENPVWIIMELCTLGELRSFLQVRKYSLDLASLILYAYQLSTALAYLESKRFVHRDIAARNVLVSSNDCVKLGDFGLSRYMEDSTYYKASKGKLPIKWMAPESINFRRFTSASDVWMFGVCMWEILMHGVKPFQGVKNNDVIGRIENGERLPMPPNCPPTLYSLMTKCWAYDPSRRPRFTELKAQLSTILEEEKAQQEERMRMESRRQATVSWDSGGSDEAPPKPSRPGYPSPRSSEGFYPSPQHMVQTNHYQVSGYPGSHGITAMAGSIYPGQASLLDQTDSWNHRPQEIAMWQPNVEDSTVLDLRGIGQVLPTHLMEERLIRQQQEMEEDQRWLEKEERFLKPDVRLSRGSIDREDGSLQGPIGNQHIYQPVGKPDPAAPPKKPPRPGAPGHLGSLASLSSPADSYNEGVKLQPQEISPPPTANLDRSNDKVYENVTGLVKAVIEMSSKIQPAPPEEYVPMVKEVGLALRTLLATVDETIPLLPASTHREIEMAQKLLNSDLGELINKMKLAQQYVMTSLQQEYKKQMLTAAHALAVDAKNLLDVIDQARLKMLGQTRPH
Sequence of Vascular endothelial growth factor receptor 3 (Homo sapiens) (P35916 whole entry): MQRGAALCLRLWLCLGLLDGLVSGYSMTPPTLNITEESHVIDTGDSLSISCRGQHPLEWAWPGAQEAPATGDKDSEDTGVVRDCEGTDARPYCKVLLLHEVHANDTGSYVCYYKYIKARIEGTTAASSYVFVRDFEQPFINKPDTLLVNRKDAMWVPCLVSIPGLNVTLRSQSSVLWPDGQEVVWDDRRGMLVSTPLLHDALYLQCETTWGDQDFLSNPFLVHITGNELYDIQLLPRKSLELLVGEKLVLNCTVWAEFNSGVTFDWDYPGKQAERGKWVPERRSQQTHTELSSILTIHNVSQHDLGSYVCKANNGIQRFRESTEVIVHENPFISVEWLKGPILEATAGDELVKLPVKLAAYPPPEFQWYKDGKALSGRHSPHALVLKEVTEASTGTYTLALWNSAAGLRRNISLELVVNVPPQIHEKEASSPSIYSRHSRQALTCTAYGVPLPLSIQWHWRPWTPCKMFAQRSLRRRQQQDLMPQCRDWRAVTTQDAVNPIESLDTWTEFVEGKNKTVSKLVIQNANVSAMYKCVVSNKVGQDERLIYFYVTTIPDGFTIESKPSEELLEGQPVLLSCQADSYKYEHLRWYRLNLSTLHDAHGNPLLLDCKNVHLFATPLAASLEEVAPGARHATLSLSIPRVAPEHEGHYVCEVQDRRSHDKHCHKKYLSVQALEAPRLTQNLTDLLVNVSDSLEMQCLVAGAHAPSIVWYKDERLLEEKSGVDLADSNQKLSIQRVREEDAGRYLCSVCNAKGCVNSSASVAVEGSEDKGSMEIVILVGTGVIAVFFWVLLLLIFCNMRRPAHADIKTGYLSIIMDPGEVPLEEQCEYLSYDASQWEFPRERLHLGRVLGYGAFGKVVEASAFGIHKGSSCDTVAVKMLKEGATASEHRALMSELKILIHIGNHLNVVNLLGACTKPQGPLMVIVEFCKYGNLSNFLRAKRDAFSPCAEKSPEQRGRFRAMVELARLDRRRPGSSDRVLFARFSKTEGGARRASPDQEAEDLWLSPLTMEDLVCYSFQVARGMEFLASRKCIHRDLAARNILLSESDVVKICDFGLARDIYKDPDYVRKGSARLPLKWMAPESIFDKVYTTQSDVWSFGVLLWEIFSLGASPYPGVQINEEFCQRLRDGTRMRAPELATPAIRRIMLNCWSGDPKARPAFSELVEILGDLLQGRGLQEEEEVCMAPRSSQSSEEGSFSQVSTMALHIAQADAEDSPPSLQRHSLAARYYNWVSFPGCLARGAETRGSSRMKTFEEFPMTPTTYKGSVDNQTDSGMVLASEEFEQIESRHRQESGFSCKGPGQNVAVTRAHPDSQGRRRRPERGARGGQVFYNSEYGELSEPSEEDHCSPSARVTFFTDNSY

CN(C)CCN(Cc1ccc(Cl)cc1)c1ccccn1.Cl [CHLORPYRAMIN HYDROCHLORIDE]
Activity [1]: Active | Activity [2]: tde | Activity [3]: 29% | Activity [4]: tde | Activity [5]: Active | Activity [6]: 20% | Activity [7]: tde | Activity [8]: Dose-dependent effect | Activity [9]: 76% | Activity [10]: 60% | IC50 [11]: 1000 nM | Activity [12]: 18% | Activity [13]: Active | Activity [14]: Active | Activity [15]: Active | IC50 [16]: 1000 nM | Activity [17]: Active | Activity [18]: Dose-dependent effect | Activity [19]: Active | IC50 [20]: 1000 nM | Activity [21]: 76% | Activity [22]: Dose-dependent effect | Activity [23]: tde | Activity [24]: Dose-dependent effect | Activity [25]: Dose-dependent effect | IC50 [26]: 1000 nM | Activity [27]: Active | fold change (FC) [28]: 2
